Data: ChEMBL document CHEMBL5247630, “Rational design of the zonulin inhibitor AT1001 derivatives as potential anti SARS-CoV-2” (Eur J Med Chem, 2022)
Non-standard residues stand in square brackets, D forms with d. Residues, ends and D or L forms follow the SMILES beside them. *: point of attachment. Hyp = O=C(O)[C@@H]1C[C@@H](O)CN1; Tic = O=C(O)[C@@H]1Cc2ccccc2CN1; Octanoyl = CCCCCCCC(=O)*; Boc = CC(C)(C)OC(=O)*; tBu = CC(C)(C)*

Assays:
[1] = test system: SARS-CoV-2; assay: Antiviral activity against SARS-CoV-2 NVDBB-2220 infected in African green monkey Vero cells assessed as reduction in virus-induced cytopathic effect incubated for 5 days by microscopic analysis; assay type: functional, organism-based; settings: Severe acute respiratory syndrome coronavirus 2, NVDBB-2220, Vero, 120 h
[2] = test system: SARS-CoV-2; assay: Antiviral activity against SARS-CoV-2 UC-1074 infected in African green monkey Vero cells assessed as reduction in virus-induced cytopathic effect incubated for 5 days by microscopic analysis; assay type: functional, organism-based; settings: Severe acute respiratory syndrome coronavirus 2, UC-1074, Vero, 120 h
[3] = test system: SARS-CoV-2; assay: Antiviral activity against SARS-CoV-2 RG2674 infected in African green monkey Vero cells assessed as reduction in virus-induced cytopathic effect incubated for 5 days by microscopic analysis; assay type: functional, organism-based; settings: Severe acute respiratory syndrome coronavirus 2, RG2674, Vero, 120 h
[4] = Cytotoxicity against African green monkey Vero cells assessed as change in cell morphology by microscopic analysis; assay type: toxicity, cell-based; settings: chlorocebus sabaeus
In short: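 Vero CCL81 cells were run in parallel with the antiviral assay in DMEM 2% FCS for 5 days at 37 °C. The value is the minimum concentration causing a microscopically detectable change in cell morphology.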

[5] = test system: Vero; assay: Cytotoxicity against African green monkey Vero cells assessed as reduction in cell growth by Coulter counter analysis; assay type: toxicity, cell-based; settings: chlorocebus sabaeus
In short: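 Mock-infected Vero CCL81 cultures were treated with the compound dilution series in DMEM 2% FCS for 5 days at 37 °C.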

[6] = biological target: T1, Replicase polyprotein 1ab (Severe acute respiratory syndrome coronavirus 2, UniProt P0DTD1); assay: Inhibition of C-terminal His6-tagged recombinant SARS-CoV-2 MPro transfected in Escherichia coli BL21 (DE3) using Dabcyl-KTSAVLQSGFRKM-E(Edans)-NH2 as substrate preincubated for 15 mins followed by substrate addition measured after 30 mins by FRET assay
In short: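 Recombinant Mpro (20 nM final) was preincubated 15 min at room temperature with compound.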

[7] = biological target: T1, Replicase polyprotein 1ab; assay: Binding affinity to C-terminal His6-tagged recombinant SARS-CoV-2 MPro transfected in Escherichia coli BL21 (DE3) assessed as dissociation constant by Cheng-Prusoff equation analysis
[8] = Stability of compound in PBS buffer at pH 7 at 25 to […] degreeC measured for 3 to 24 hrs by HPLC analysis; assay type: physicochemical; settings: time 3-24 hrs
In short: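 Peptide at 0.3 mg/mL was held in PBS pH 7.0 at 25 °C and 37 °C for 24 h. The peptide peak area was followed by RP-HPLC on C18 with detection at 220 nm, sampled at 3, 6, 8 and 24 h.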

[9] = test system: Human betaherpesvirus 5; assay: Antiviral activity against HCMV Davis infected in HELF cells assessed as reduction in viral replication; assay type: functional, organism-based; settings: Human betaherpesvirus 5, Davis
[10] = test system: Human betaherpesvirus 5; assay: Antiviral activity against HCMV AD-169 infected in HELF cells assessed as reduction in viral replication; assay type: functional, organism-based; settings: Human betaherpesvirus 5, AD-169, HELF
[11] = test system: Human alphaherpesvirus 3; assay: Antiviral activity against thymidine kinase positive VZV OKA infected in HELF cells assessed as reduction in viral replication; assay type: functional, organism-based; settings: Human alphaherpesvirus 3, OKA
[12] = biological target: Replicase polyprotein 1ab (Severe acute respiratory syndrome coronavirus 2) (UniProt P0DTD1); assay: Binding affinity to C-terminal His6-tagged recombinant SARS-CoV-2 MPro expressed in Escherichia coli BL21 (DE3) assessed as change in enthalpy by ITC assay
In short: (§1)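 E. coli BL21(DE3) Mpro, made untagged by 3C cleavage and SEC, was dialysed into 25 mM Tris-HCl pH 7.6, 20 mM NaCl, 1 mM TCEP. 20–25 µM protein in the cell was titrated with 160–250 µM compound at 28 °C, 0.5% DMSO on both sides, 2.5 µL injections every 180 s. One-site fit with stoichiometry fixed at 1 gave ΔH, ΔS and KD.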

[13] = biological target: T1, Replicase polyprotein 1ab; assay: Binding affinity to C-terminal His6-tagged recombinant SARS-CoV-2 MPro expressed in Escherichia coli BL21 (DE3) assessed as dissociation constant by ITC assay; in short: as §1
[14] = Cytotoxicity against HELF cells assessed as change in cell morphology; assay type: toxicity, cell-based; settings: human
[15] = biological target: Replicase polyprotein 1ab (Severe acute respiratory syndrome coronavirus 2) (UniProt P0DTD1); assay: Binding affinity to C-terminal His6-tagged recombinant SARS-CoV-2 MPro expressed in Escherichia coli BL21 (DE3) assessed as change in gibbs free energy by ITC assay
[16] = biological target: Replicase polyprotein 1ab (Severe acute respiratory syndrome coronavirus 2) (UniProt P0DTD1); assay: Binding affinity to C-terminal His6-tagged recombinant SARS-CoV-2 MPro expressed in Escherichia coli BL21 (DE3) assessed as change in entropy by ITC assay; in short: as §1
[17] = test system: Human alphaherpesvirus 3; assay: Antiviral activity against thymidine kinase deficient VZV 07-1 infected in HELF cells assessed as reduction in viral replication; assay type: functional, organism-based; settings: Human alphaherpesvirus 3, 07-1, HELF
[18] = Cmax in C57BL6 mouse at 1.25 mg/kg, INH; assay type: ADME, organism-based; parameters: dose 1.25 mg/kg, route inh; settings: in vivo, inhaled_or_intranasal
In short: (§2)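 Male C57BL6 mice, 6–8 weeks, 3 per group, single intranasal dose (0.5 mg/kg at 1.0 mg/mL; 1.25 mg/kg at 2.5 mg/mL) or oral dose (10 mg/kg at 1.0 mg/mL; 25 mg/kg at 2.5 mg/mL). Blood collected at 0.25, 1, 2, 4, 8 and 24 h. Cmax, Tmax and AUCt/dose were taken from plasma concentrations, given with SD.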

[19] = Cmax in C57BL6 mouse at 0.5 mg/kg, INH measured for 0.25 to 24 hrs; assay type: ADME, organism-based; parameters: time lower 0.25 hrs, dose 0.5 mg/kg, time upper 24 hrs, route inh; settings: in vivo, inhaled_or_intranasal; in short: as §2
[20] = AUCt/dose in C57BL6 mouse at 0.5 mg/kg, INH measured for 0.25 to 24 hrs; assay type: ADME, organism-based; settings: in vivo, inhaled_or_intranasal, time 0.25-24 hrs; in short: as §2
[21] = Tmax in C57BL6 mouse at 25 mg/kg, po; assay type: ADME, organism-based; settings: in vivo; in short: as §2
[22] = Cmax in C57BL6 mouse at 10 mg/kg, po; assay type: ADME, organism-based; parameters: dose 10 mg/kg, route po; settings: in vivo; in short: as §2
[23] = Cmax in C57BL6 mouse at 25 mg/kg, po; assay type: ADME, organism-based; parameters: dose 25 mg/kg, route po; settings: in vivo; in short: as §2
[24] = Tmax in C57BL6 mouse at 0.5 mg/kg, INH; assay type: ADME, organism-based; settings: in vivo, inhaled_or_intranasal; in short: as §2
[25] = AUCt/dose in C57BL6 mouse at 1.25 mg/kg, INH; assay type: ADME, organism-based; settings: in vivo, inhaled_or_intranasal; in short: as §2
[26] = Selectivity index, ratio of EC50 for antiviral activity against SARS-CoV-2 RG2674 infected in African green monkey Vero cells to EC50 for antiviral activity against SARS-CoV-2 NVDBB-2220 infected in African green monkey Vero cells; assay type: toxicity
[27] = AUCt/dose in C57BL6 mouse at 10 mg/kg, po; assay type: ADME, organism-based; settings: in vivo; in short: as §2
[28] = AUCt/dose in C57BL6 mouse at 25 mg/kg, po; assay type: ADME, organism-based; settings: in vivo; in short: as §2
[29] = Tmax in C57BL6 mouse at 1.25 mg/kg, INH; assay type: ADME, organism-based; settings: in vivo, inhaled_or_intranasal; in short: as §2
[30] = Selectivity index, ratio of EC50 for antiviral activity against SARS-CoV-2 RG2674 infected in African green monkey Vero cells to EC50 for antiviral activity against SARS-CoV-2 UC-1074 infected in African green monkey Vero cells; assay type: toxicity
[31] = Tmax in C57BL6 mouse at 10 mg/kg, po; assay type: ADME, organism-based; settings: in vivo; in short: as §2

Compound: CCC(CC)COC(=O)[C@H](C)N[P@](=O)(OC[C@H]1O[C@@](C#N)(c2ccc3c(N)ncnn23)[C@H](O)[C@@H]1O)Oc1ccccc1
- EC50 [1]: 0.2 µM
- EC50 [2]: 0.89 µM
- EC50 [3]: 1.3 µM
- MCC [4]: 80 µM
- CC50 [5]: 70.6 µM

Compound: CC(=O)NCC(=O)N[C@@H](Cc1c[nH]cn1)C(=O)N[C@H](C=O)Cc1c[nH]cn1 (Ac-Gly-His-His-aldehyde)
- IC50 [6]: > 213 µM
- Kd [7]: > 107 µM

Compound: CC(=O)NCC(=O)N[C@@H](Cc1c[nH]cn1)C(=O)N[C@H](C=O)Cc1ccc(O)cc1 (Ac-Gly-His-Tyr-aldehyde)
- IC50 [6]: > 425 µM
- Kd [7]: > 213 µM

Compound: CC(=O)NCC(=O)N[C@@H](Cc1ccccc1)C(=O)N[C@H](C=O)Cc1c[nH]cn1 (Ac-Gly-Phe-His-aldehyde)
- EC50 [1]: 40.3 µM
- EC50 [2]: 66.1 µM
- EC50 [3]: > 100 µM
- Stability [8]: Stable
- EC50 [9]: > 100 µM
- EC50 [10]: > 20 µM
- IC50 [6]: 2.51 µM
- EC50 [11]: > 100 µM
- deltaH [12]: -53.2 kJ/mol
- Kd [13]: 640 nM
- Kd [7]: 1.26 µM
- MCC [14]: > 100 µM
- MCC [4]: ≥ 100 µM
- deltaG [15]: -35.7 kJ/mol
- CC50 [5]: > 100 µM
- -TdeltaS [16]: 17.4 kJ/mol
- EC50 [17]: > 100 µM

Compound: CC(=O)NCC(=O)N[C@@H](Cc1ccc(O)cc1)C(=O)N[C@H](C=O)Cc1c[nH]cn1 (Ac-Gly-Tyr-His-aldehyde)
- IC50 [6]: 198 µM
- Kd [7]: 98.9 µM

Compound: CC(C)(C)OC(=O)NCC(=O)N[C@@H](Cc1ccccc1)C(=O)N[C@H](C=O)Cc1c[nH]cn1 (Boc-Gly-Phe-His-aldehyde)
- EC50 [1]: 43.3 µM
- EC50 [2]: 50.2 µM
- EC50 [3]: 84.9 µM
- EC50 [9]: > 100 µM
- EC50 [10]: > 20 µM
- IC50 [6]: 6.49 µM
- EC50 [11]: > 100 µM
- deltaH [12]: -60.8 kJ/mol
- Kd [13]: 442 nM
- Kd [7]: 3.26 µM
- MCC [14]: > 100 µM
- MCC [4]: ≥ 100 µM
- deltaG [15]: -36.7 kJ/mol
- CC50 [5]: > 100 µM
- -TdeltaS [16]: 24.2 kJ/mol
- EC50 [17]: > 100 µM

Compound: CC(C)(C)O[C@H]1CN[C@H](C(=O)N[C@@H](Cc2c[nH]cn2)C(=O)N[C@H](C=O)Cc2c[nH]cn2)C1 (H-[Hyp](tBu)-His-His-aldehyde)
- IC50 [6]: > 170 µM
- Kd [7]: > 85 µM

Compound: O=C[C@H](Cc1c[nH]cn1)NC(=O)[C@H](Cc1c[nH]cn1)NC(=O)[C@@H]1Cc2ccccc2CN1 (H-[Tic]-His-His-aldehyde)
- IC50 [6]: 37.8 µM
- Kd [7]: 18.9 µM

Compound: CC(C)C[C@@H](C=O)NC(=O)[C@H](Cc1ccccc1)NC(=O)[C@@H]1Cc2ccccc2CN1 (H-[Tic]-Phe-Leu-aldehyde)
- IC50 [6]: > 425 µM
- Kd [7]: > 213 µM

Compound: CCCCCCCC(=O)NCC(=O)N[C@@H](Cc1ccccc1)C(=O)N[C@H](C=O)Cc1c[nH]cn1 (Octanoyl-Gly-Phe-His-aldehyde)
- Cmax [18]: 325.95 ng/mL
- EC50 [1]: 5.2 µM
- Cmax [19]: 177.97 ng/mL
- EC50 [2]: 5 µM
- EC50 [3]: 39.9 µM
- EC50 [9]: > 100 µM
- EC50 [10]: > 20 µM
- IC50 [6]: 2.37 µM
- AUCt/dose [20]: 188.05 kg·ng·h/mL/mg
- Tmax [21]: 30 min
- Cmax [22]: 22.72 ng/mg
- Cmax [23]: 33.7 ng/mL
- EC50 [11]: > 100 µM
- Tmax [24]: 15 min
- AUCt/dose [25]: 150.62 kg·ng·h/mL/mg
- Ratio EC50 [26]: 8
- deltaH [12]: -68.5 kJ/mol
- AUCt/dose [27]: 3.07 kg·ng·h/mL/mg
- Kd [13]: 425 nM
- Kd [7]: 1.19 µM
- AUCt/dose [28]: 2 kg·ng·h/mL/mg
- MCC [14]: > 100 µM
- Tmax [29]: 15 min
- MCC [4]: ≥ 100 µM
- deltaG [15]: -36.8 kJ/mol
- Ratio EC50 [30]: 8
- CC50 [5]: > 100 µM
- -TdeltaS [16]: 31.8 kJ/mol
- Tmax [31]: 45 min
- EC50 [17]: > 100 µM

Compound: Nc1nc2c(ncn2COCCO)c(=O)[nH]1 [ACYCLOVIR]
- MCC [14]: > 444 µM

Compound: O=c1[nH]c(=O)n([C@H]2C[C@H](O)[C@@H](CO)O2)cc1/C=C/Br [BRIVUDINE]
- EC50 [11]: 0.17 µM
- MCC [14]: > 300 µM
- EC50 [17]: 4.53 µM

Compound: Nc1ccn(C[C@@H](CO)OCP(=O)(O)O)c(=O)n1 [CIDOFOVIR]
- EC50 [9]: 0.25 µM
- EC50 [10]: 1.08 µM

Compound: Ac-GGVLVQPG-NH2
- EC50 [2]: 17.6 µM
